# Assay results as given in ChEMBL document CHEMBL3259701, “Siderophore receptor-mediated uptake of lactivicin analogues in gram-negative bacteria” (J Med Chem, 2014).
# pIC50: −log10 of the molar value.
# Key:
# Pseudomonas aeruginosa [1] = assay: Antibacterial activity against Pseudomonas aeruginosa PAO1 harboring siderophore receptor piuA mutant in Mueller-Hinton broth medium by CLSI broth microdilution method; type: functional
# In short: (§1)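 MIC by CLSI broth microdilution in standard Mueller Hinton broth. Tested against wild-type P. aeruginosa PAO1 and an isogenic panel lacking one or more siderophore receptors.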
# Pseudomonas aeruginosa [2] = assay: Antibacterial activity against Pseudomonas aeruginosa PAO1 harboring siderophore receptor piuA mutant in medium containing low-Fe by CLSI broth microdilution method; type: functional
# In short: (§2)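 MIC by CLSI broth microdilution in a modified Mueller Hinton broth depleted of iron to mimic the low-iron in vivo environment. Tested against PAO1 and isogenic strains lacking one or more siderophore receptors.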
# Pseudomonas aeruginosa [3] = assay: Ratio of MIC for Pseudomonas aeruginosa PAO1 harboring siderophore receptor piuA and pirA double mutant in MHB medium to MIC for Pseudomonas aeruginosa PAO1 harboring siderophore receptor piuA and pirA double mutant in medium containing low-Fe by CLSI broth microdilution method; type: functional
# Pseudomonas aeruginosa [4] = assay: Antibacterial activity against Pseudomonas aeruginosa PAO1 harboring siderophore receptor piuA and pirA double mutant in Mueller-Hinton broth medium by CLSI broth microdilution method; type: functional; in short: as §1
# Pseudomonas aeruginosa [5] = assay: Ratio of MIC for Pseudomonas aeruginosa PAO1 harboring siderophore receptor piuA and pirA double mutant to MIC for wild type Pseudomonas aeruginosa PAO1 in Mueller-Hinton broth medium by CLSI broth microdilution method; type: functional
# In short: (§3)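 Broth microdilution MIC per CLSI in standard Mueller-Hinton broth, run against wild-type P. aeruginosa PAO1 and isogenic PAO1 strains lacking one or more siderophore receptors. Value is the mutant-strain MIC divided by the PAO1 MIC.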
# Pseudomonas aeruginosa [6] = assay: Ratio of MIC for Pseudomonas aeruginosa PAO1 harboring siderophore receptor piuA, pfeA and pirA mutant to MIC for wild type Pseudomonas aeruginosa PAO1 in Mueller-Hinton broth medium by CLSI broth microdilution method; type: functional; in short: as §3
# Pseudomonas aeruginosa [7] = assay: Antibacterial activity against Pseudomonas aeruginosa 1091-05 by CLSI broth microdilution method; type: functional
# Pseudomonas aeruginosa [8] = assay: Antibacterial activity against Pseudomonas aeruginosa PAO1 harboring siderophore receptor piuA and fpvA double mutant in medium containing low-Fe by CLSI broth microdilution method; type: functional; in short: as §2
# Pseudomonas aeruginosa [9] = assay: Ratio of MIC for Pseudomonas aeruginosa PAO1 harboring siderophore receptor pirA and pfeA double mutant to MIC for wild type Pseudomonas aeruginosa PAO1 in medium containing aztreonam and low-Fe by CLSI broth microdilution method; type: functional
# Pseudomonas aeruginosa [10] = assay: Ratio of MIC for Pseudomonas aeruginosa PAO1 harboring siderophore receptor fpvA mutant to MIC for wild type Pseudomonas aeruginosa PAO1 in Mueller-Hinton broth medium by CLSI broth microdilution method; type: functional
# In short: (§4)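 Receptor-deficient PAO1 strain MIC divided by parent PAO1 MIC. Both MICs were obtained by CLSI broth microdilution in standard Mueller Hinton broth. A shift greater than 4× was taken to indicate that the deleted receptor(s) take part in drug uptake.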
# Pseudomonas aeruginosa [11] = assay: Ratio of MIC for Pseudomonas aeruginosa PAO1 harboring siderophore receptor pirA and pfeA double mutant to MIC for wild type Pseudomonas aeruginosa PAO1 in Mueller-Hinton broth medium by CLSI broth microdilution method; type: functional; in short: as §4
# Pseudomonas aeruginosa [12] = assay: Antibacterial activity against Pseudomonas aeruginosa PAO1 harboring siderophore receptor fpvA mutant in Mueller-Hinton broth medium by CLSI broth microdilution method; type: functional; in short: as §1
# Pseudomonas aeruginosa [13] = assay: Antibacterial activity against Pseudomonas aeruginosa PAO1 harboring siderophore receptor piuA and pfeA double mutant in Mueller-Hinton broth medium by CLSI broth microdilution method; type: functional; in short: as §1
# Escherichia coli [14] = assay: Antibacterial activity against Escherichia coli DH5alpha expressing beta-lactamase VIM-2 by CLSI broth microdilution method; type: functional; details: DH5[alpha]
# Pseudomonas aeruginosa [15] = assay: Ratio of MIC for Pseudomonas aeruginosa PAO1 harboring siderophore receptor fptA mutant to MIC for wild type Pseudomonas aeruginosa PAO1 in medium containing aztreonam and low-Fe by CLSI broth microdilution method; type: functional
# Pseudomonas aeruginosa [16] = assay: Antibacterial activity against Pseudomonas aeruginosa PAO1 harboring siderophore receptor pfeA mutant in Mueller-Hinton broth medium by CLSI broth microdilution method; type: functional; in short: as §1
# Pseudomonas aeruginosa [17] = assay: Ratio of MIC for Pseudomonas aeruginosa PAO1 harboring siderophore receptor pirA mutant to MIC for wild type Pseudomonas aeruginosa PAO1 in Mueller-Hinton broth medium by CLSI broth microdilution method; type: functional; in short: as §4
# Escherichia coli [18] = assay: Antibacterial activity against Escherichia coli DH5alpha expressing beta-lactamase TEM-1 by CLSI broth microdilution method; type: functional; details: DH5[alpha]
# Pseudomonas aeruginosa [19] = assay: Ratio of MIC for Pseudomonas aeruginosa PAO1 harboring siderophore receptor piuA, pfeA and pirA mutant to MIC for wild type Pseudomonas aeruginosa PAO1 in medium containing aztreonam and low-Fe by CLSI broth microdilution method; type: functional
# Pseudomonas aeruginosa [20] = assay: Antibacterial activity against Pseudomonas aeruginosa PAO1 in medium containing aztreonam and low-Fe by CLSI broth microdilution method; type: functional
# Escherichia coli [21] = assay: Antibacterial activity against Escherichia coli DH5alpha by CLSI broth microdilution method; type: functional; details: DH5[alpha]
# Escherichia coli [22] = assay: Antibacterial activity against Escherichia coli DH5alpha expressing beta-lactamase KPC-3 by CLSI broth microdilution method; type: functional; details: DH5[alpha]
# Pseudomonas aeruginosa [23] = assay: Ratio of MIC for Pseudomonas aeruginosa PAO1 harboring siderophore receptor fpvA mutant to MIC for wild type Pseudomonas aeruginosa PAO1 in medium containing low-Fe by CLSI broth microdilution method; type: functional
# In short: (§5)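 Ratio of strain MIC to PAO1 MIC. Both MICs were obtained by CLSI broth microdilution in iron-depleted modified Mueller Hinton broth. A shift greater than 4× versus the parent was read as the deleted receptor(s) taking part in uptake.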
# [24] = molecular target: Penicillin-binding protein 1A (Pseudomonas aeruginosa PAO1, UniProt Q07806); assay: Displacement of fluorescent Bocillin FL from N-terminal His tagged Pseudomonas aeruginosa PAO1 PBP1a (residues 36 to 822) expressed in Escherichia coli BL21 (Gold cells)
# Pseudomonas aeruginosa [25] = assay: Ratio of MIC for Pseudomonas aeruginosa PAO1 harboring siderophore receptor pirA mutant to MIC for wild type Pseudomonas aeruginosa PAO1 in medium containing low-Fe by CLSI broth microdilution method; type: functional; in short: as §5
# Escherichia coli [26] = assay: Antibacterial activity against Escherichia coli DH5alpha expressing beta-lactamase TEM-24 by CLSI broth microdilution method; type: functional; details: DH5[alpha]
# Pseudomonas aeruginosa [27] = assay: Antibacterial activity against Pseudomonas aeruginosa PAO1 harboring siderophore receptor piuA and pirA double mutant in medium containing aztreonam and low-Fe by CLSI broth microdilution method; type: functional
# Escherichia coli [28] = assay: Antibacterial activity against Escherichia coli DH5alpha expressing beta-lactamase SHV-5 by CLSI broth microdilution method; type: functional; details: DH5[alpha]
# Pseudomonas aeruginosa [29] = assay: Ratio of MIC for Pseudomonas aeruginosa PAO1 harboring siderophore receptor piuA, pfeA and pirA mutant in MHB medium to MIC for harboring siderophore receptor piuA, pfeA and pirA mutant in medium containing low-Fe by CLSI broth microdilution method; type: functional
# Escherichia coli [30] = assay: Antibacterial activity against Escherichia coli DH5alpha expressing beta-lactamase OXA-24/40 by CLSI broth microdilution method; type: functional; details: DH5[alpha]
# Pseudomonas aeruginosa [31] = assay: Ratio of MIC for Pseudomonas aeruginosa PAO1 harboring siderophore receptor piuA and pfeA double mutant to MIC for wild type Pseudomonas aeruginosa PAO1 in medium containing aztreonam and low-Fe by CLSI broth microdilution method; type: functional
# Pseudomonas aeruginosa [32] = assay: Ratio of MIC for Pseudomonas aeruginosa PAO1 harboring siderophore receptor piuA mutant in MHB medium to MIC for Pseudomonas aeruginosa PAO1 harboring siderophore receptor piuA mutant in medium containing low-Fe by CLSI broth microdilution method; type: functional
# Pseudomonas aeruginosa [33] = assay: Ratio of MIC for Pseudomonas aeruginosa PAO1 harboring siderophore receptor pirA mutant to MIC for wild type Pseudomonas aeruginosa PAO1 in medium containing aztreonam and low-Fe by CLSI broth microdilution method; type: functional
# Chain of Penicillin-binding protein 1A (Q07806 whole entry, the tested form may be a part): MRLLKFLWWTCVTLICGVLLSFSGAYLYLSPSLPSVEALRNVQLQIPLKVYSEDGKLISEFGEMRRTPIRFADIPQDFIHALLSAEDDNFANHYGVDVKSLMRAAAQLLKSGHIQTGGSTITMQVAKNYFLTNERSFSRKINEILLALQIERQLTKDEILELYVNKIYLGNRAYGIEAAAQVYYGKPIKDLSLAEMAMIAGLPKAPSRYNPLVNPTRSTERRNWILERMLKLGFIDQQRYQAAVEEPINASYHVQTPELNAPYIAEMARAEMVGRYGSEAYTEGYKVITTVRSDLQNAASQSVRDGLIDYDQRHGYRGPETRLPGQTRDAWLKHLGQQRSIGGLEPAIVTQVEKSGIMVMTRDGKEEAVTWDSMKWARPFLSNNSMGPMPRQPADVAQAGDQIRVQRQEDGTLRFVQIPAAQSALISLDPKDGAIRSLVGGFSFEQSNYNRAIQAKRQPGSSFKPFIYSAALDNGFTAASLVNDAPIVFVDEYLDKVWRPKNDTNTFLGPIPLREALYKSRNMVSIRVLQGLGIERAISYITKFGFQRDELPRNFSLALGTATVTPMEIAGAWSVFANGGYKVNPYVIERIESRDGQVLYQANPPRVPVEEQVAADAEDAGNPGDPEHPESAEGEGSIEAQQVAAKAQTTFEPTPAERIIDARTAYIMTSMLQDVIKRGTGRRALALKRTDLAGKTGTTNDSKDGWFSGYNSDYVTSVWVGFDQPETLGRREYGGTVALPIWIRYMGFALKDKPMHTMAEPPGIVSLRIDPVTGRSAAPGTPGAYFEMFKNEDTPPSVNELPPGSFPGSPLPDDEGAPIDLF
compound,measurement,setting,value
CC(C)(O/N=C(\C(=O)N[C@H]1CON(C2(C(=O)O)C[C@H](N3C(=O)c4cc(O)c(O)cc4C3=O)C(=O)O2)C1=O)c1csc(N)n1)C(=O)O (stereo partly drawn),MIC,Pseudomonas aeruginosa [1],8 µg/mL
same,MIC,Pseudomonas aeruginosa [2],0.125 µg/mL
same,Ratio,Pseudomonas aeruginosa [3],64
same,MIC,Pseudomonas aeruginosa [4],16 µg/mL
same,Ratio,Pseudomonas aeruginosa [5],32
same,Ratio,Pseudomonas aeruginosa [6],32
same,MIC,Pseudomonas aeruginosa [7],0.5 µg/mL
same,MIC,Pseudomonas aeruginosa [8],0.25 µg/mL
same,Ratio,Pseudomonas aeruginosa [9],1
same,Ratio,Pseudomonas aeruginosa [10],32
same,Ratio,Pseudomonas aeruginosa [11],1
same,MIC,Pseudomonas aeruginosa [12],16 µg/mL
same,MIC,Pseudomonas aeruginosa [13],8 µg/mL
same,MIC,Escherichia coli [14],0.015 µg/mL
same,Ratio,Pseudomonas aeruginosa [15],1
same,MIC,Pseudomonas aeruginosa [16],0.5 µg/mL
same,Ratio,Pseudomonas aeruginosa [17],1
same,MIC,Escherichia coli [18],0.06 µg/mL
same,Ratio,Pseudomonas aeruginosa [19],1
same,MIC,Pseudomonas aeruginosa [20],4 µg/mL
same,MIC,Escherichia coli [21],0.03 µg/mL
same,MIC,Escherichia coli [22],0.03 µg/mL
same,Ratio,Pseudomonas aeruginosa [23],1
same,pIC50,[24],7.52
same,Ratio,Pseudomonas aeruginosa [25],1
same,MIC,Escherichia coli [26],0.06 µg/mL
same,MIC,Pseudomonas aeruginosa [27],4 µg/mL
same,MIC,Escherichia coli [28],0.03 µg/mL
same,Ratio,Pseudomonas aeruginosa [29],64
same,MIC,Escherichia coli [30],0.03 µg/mL
same,Ratio,Pseudomonas aeruginosa [31],1
same,Ratio,Pseudomonas aeruginosa [32],64
same,Ratio,Pseudomonas aeruginosa [33],1
